Results on eleven molecules are retold here after ChEMBL document CHEMBL5104205, “Design and evaluation of poly-nitrogenous adjuvants capable of potentiating antibiotics in Gram-negative bacteria” (RSC Med Chem, 2022).

The subject of data set [1] is Escherichia coli. The data set is described as follows: Antibiotic adjuvant activity against Penicillin G-treated wild type Escherichia coli ATCC 25922 assessed as bacterial growth inhibition by broth microdilution assay. The data set is classed as functional. Summed up:
(§1)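 Broth microdilution per CLSI M100-S23. Antibiotics spanned 0–256 µg/mL (in DMSO or water), combined with adjuvant at 20, 50 or 100 µM (in DMSO). Inoculum was a 4–6 h culture in full-strength TSB. Plates ran 12–18 h at 37 °C, each treatment in triplicate. OD590 was blank-subtracted and normalized to vehicle growth. MIC is the lowest concentration giving ≥90% inhibition.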
(In general: Broth dilution looks for growth in wells or tubes with falling amounts of substance.)

For data set [2], the system named is Escherichia coli. The data set is described as follows: Antibiotic adjuvant activity against Ampicillin-treated wild type Escherichia coli ATCC 25922 assessed as bacterial growth inhibition by broth microdilution assay. It counts as functional. In a few lines:
as §1

The subject of data set [3] is Escherichia coli. The data set is described as follows: Antibiotic adjuvant activity against Rifampicin-treated wild type Escherichia coli ATCC 25922 assessed as bacterial growth inhibition by broth microdilution assay. The data set is classed as functional. Summed up:
as §1

Data set [4] has as its system Escherichia coli. The data set is described as follows: Antibiotic adjuvant activity against Erythromycin-treated wild type Escherichia coli ATCC 25922 assessed as bacterial growth inhibition by broth microdilution assay. It counts as functional. Summed up: as §1
The subject of data set [5] is Escherichia coli. The data set is described as follows: Antibiotic adjuvant activity against Kanamycin-treated wild type Escherichia coli ATCC 25922 assessed as bacterial growth inhibition by broth microdilution assay. It counts as functional. In a few lines: as §1
The test system of data set [6] is Escherichia coli. The data set is described as follows: Antibiotic adjuvant activity against Novobiocin-treated wild type Escherichia coli ATCC 25922 assessed as bacterial growth inhibition by broth microdilution assay. The data set is classed as functional. Summed up: as §1
Data set [7] has as its system Pseudomonas aeruginosa. The data set is described as follows: Antibiotic adjuvant activity against Penicillin G-treated Pseudomonas aeruginosa ATCC 9027 assessed as bacterial growth inhibition by broth microdilution assay. It counts as functional. In a few lines: as §1
The test system of data set [8] is Pseudomonas aeruginosa. The data set is described as follows: Antibiotic adjuvant activity against Ampicillin-treated Pseudomonas aeruginosa ATCC 9027 assessed as bacterial growth inhibition by broth microdilution assay. It counts as functional. Summed up: as §1
The subject of data set [9] is Pseudomonas aeruginosa. The data set is described as follows: Antibiotic adjuvant activity against Rifampicin-treated Pseudomonas aeruginosa ATCC 9027 assessed as bacterial growth inhibition by broth microdilution assay. The data set is classed as functional. Summed up: as §1
Data set [10] concerns Pseudomonas aeruginosa. The data set is described as follows: Antibiotic adjuvant activity against Erythromycin-treated Pseudomonas aeruginosa ATCC 9027 assessed as bacterial growth inhibition by broth microdilution assay. It counts as functional. Summed up: as §1
Data set [11] relates to Pseudomonas aeruginosa. The data set is described as follows: Antibiotic adjuvant activity against Kanamycin-treated Pseudomonas aeruginosa ATCC 9027 assessed as bacterial growth inhibition by broth microdilution assay. It counts as functional. In a few lines: as §1
For data set [12], the system named is Pseudomonas aeruginosa. The data set is described as follows: Antibiotic adjuvant activity against Novobiocin-treated Pseudomonas aeruginosa ATCC 9027 assessed as bacterial growth inhibition by broth microdilution assay. It counts as functional. In a few lines: as §1
The subject of data set [13] is Pseudomonas aeruginosa. The data set is described as follows: Antibiotic adjuvant activity against Erythromycin-treated Pseudomonas aeruginosa ATCC 9027 assessed as fold reduction in bacterial growth inhibition by broth microdilution assay. The data set is classed as functional.
The nature of data set [14]: Drug uptake in wild type Escherichia coli ATCC 25922 assessed as drug accumulation across outer membrane. It counts as ADME. Summed up: (§2)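 Cells were washed twice in PBS, aliquoted and pre-shaken 10 min at 37 °C. Compound was added and incubated 10 min at 37 °C, with CFU counted before and after. Samples were spun through cold silicone oil. Supernatants were quantified by LC-MS single-ion monitoring against calibration curves.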

The nature of data set [15]: Drug uptake in Pseudomonas aeruginosa ATCC 9027 assessed as drug accumulation across outer membrane. It counts as ADME. Summed up: as §2
For data set [16], the system named is Escherichia coli. The data set is described as follows: Antibiotic adjuvant activity against Erythromycin-treated wild type Escherichia coli ATCC 25922 assessed as fold reduction in bacterial growth inhibition by broth microdilution assay. The data set is classed as functional.
For data set [17], the system named is Escherichia coli. The data set is described as follows: Antibiotic adjuvant activity against Novobiocin-treated wild type Escherichia coli ATCC 25922 assessed as fold reduction in bacterial growth inhibition by broth microdilution assay. It counts as functional.
The test system of data set [18] is Pseudomonas aeruginosa. The data set is described as follows: Antibacterial activity against Pseudomonas aeruginosa ATCC 9027 assessed as bacterial growth inhibition at 1000 ug/ml by broth microdilution assay. The data set is classed as functional.
The test system of data set [19] is Escherichia coli. The data set is described as follows: Antibacterial activity against wild type Escherichia coli ATCC 25922 assessed as bacterial growth inhibition at 100 ug/ml by broth microdilution assay. The data set is classed as functional.
The subject of data set [20] is Escherichia coli. The data set is described as follows: Antibacterial activity against wild type Escherichia coli ATCC 25922 assessed as bacterial growth inhibition by broth microdilution assay. The data set is classed as functional.
Data set [21] has as its system Pseudomonas aeruginosa. The data set is described as follows: Antibacterial activity against Pseudomonas aeruginosa ATCC 9027 assessed as bacterial growth inhibition by broth microdilution assay. The data set is classed as functional.

In brackets after ≈: the same amount, converted by molar mass. A value given as a limit tells only on which side of the number the result lay.

For orientation: MIC means the least concentration at which growth counts as inhibited. For the molecule `Cl.Cl.N=C(N)c1ccc(NC(=O)CCC(=O)Nc2ccc(C(=N)N)cc2)cc1`, the MIC in the data set on Escherichia coli [1] stood at 64 µg/mL; in the data set with Escherichia coli [2] it was 16 µg/mL; in the data set with Escherichia coli [3], 4 µg/mL; in the data set on Escherichia coli [4], 128 µg/mL; in the data set on Escherichia coli [5], 64 µg/mL; with Escherichia coli [6] it was 64 µg/mL. The MIC was more than 256 µg/mL in the data set on Pseudomonas aeruginosa [7]; 128 µg/mL in the data set on Pseudomonas aeruginosa [8]; 16 µg/mL with Pseudomonas aeruginosa [9]; 64 µg/mL in the data set on Pseudomonas aeruginosa [10]; more than 64 µg/mL in the data set on Pseudomonas aeruginosa [11]; 256 µg/mL with Pseudomonas aeruginosa [12]. Also, the “fold change (FC)” value with Pseudomonas aeruginosa [13] was 2. Also, the values for the Drug uptake in data set [14] and in data set [15] were 1 nmol and 0.9 nmol, respectively.

As a reminder, the inhibition is the change of the read-out against control, counted positive when it falls. As for `Cl.Cl.N=C(N)Nc1ccc(NC(=O)CCC(=O)Nc2ccc(NC(=N)N)cc2)cc1`, the MIC turned out to be 64 µg/mL in the data set on Escherichia coli [1]; 16 µg/mL in the data set with Escherichia coli [2]; 8 µg/mL in the data set on Escherichia coli [3]; 64 µg/mL in the data set with Escherichia coli [4]; 64 µg/mL in the data set on Escherichia coli [5]; 64 µg/mL in the data set with Escherichia coli [6]. For the same molecule, the MIC with Pseudomonas aeruginosa [7] is more than 256 µg/mL; in the data set on Pseudomonas aeruginosa [8] it was 128 µg/mL; in the data set on Pseudomonas aeruginosa [9], 16 µg/mL; with Pseudomonas aeruginosa [10], 64 µg/mL; in the data set with Pseudomonas aeruginosa [11], more than 64 µg/mL; in the data set with Pseudomonas aeruginosa [12] it was 256 µg/mL. The “fold change (FC)” value with Escherichia coli [16], in the data set with Pseudomonas aeruginosa [13] and in the data set with Escherichia coli [17] was 2 each time. Moreover, the Drug uptake in data set [14] and in data set [15] was 1.1 nmol in each case. For the same molecule, in the data set with Pseudomonas aeruginosa [18], the inhibition at 1000 µg/mL came to 33%. Also, the inhibition at 100 µg/mL in the data set on Escherichia coli [19] stood at 18%.

Regarding `Cl.Cl.N=C(N)Nc1ccc(NC(=O)CCC(=O)Nc2ccc(N)cc2)cc1`, the MIC in the data set on Escherichia coli [1] came out at 64 µg/mL; with Escherichia coli [2], 16 µg/mL; in the data set on Escherichia coli [3] it was 8 µg/mL; in the data set with Escherichia coli [4], 64 µg/mL; in the data set with Escherichia coli [5] it was 64 µg/mL; with Escherichia coli [6], 64 µg/mL. In addition, the MIC in the data set with Pseudomonas aeruginosa [7] was more than 256 µg/mL; in the data set on Pseudomonas aeruginosa [8], 128 µg/mL; in the data set on Pseudomonas aeruginosa [9], 16 µg/mL; in the data set with Pseudomonas aeruginosa [10], 64 µg/mL; in the data set with Pseudomonas aeruginosa [11] it was more than 64 µg/mL; with Pseudomonas aeruginosa [12], 256 µg/mL. Moreover, the “fold change (FC)” value in the data set on Escherichia coli [16] and in the data set with Pseudomonas aeruginosa [13] was 2 throughout. In addition, the figures for the Drug uptake in data set [14] and in [15] were 1.3 nmol and 0.3 nmol, respectively.

As to `Cl.Cl.Nc1ccc(NC(=O)CCC(=O)Nc2ccc(N)cc2)cc1`, the MIC turned out to be 64 µg/mL in the data set with Escherichia coli [1]; 16 µg/mL with Escherichia coli [2]; 8 µg/mL in the data set on Escherichia coli [3]; 128 µg/mL with Escherichia coli [4]; 64 µg/mL with Escherichia coli [5]; 128 µg/mL in the data set with Escherichia coli [6]. Further, the MIC with Pseudomonas aeruginosa [7] is more than 256 µg/mL; in the data set on Pseudomonas aeruginosa [8], 128 µg/mL; in the data set on Pseudomonas aeruginosa [9] it was 16 µg/mL; in the data set on Pseudomonas aeruginosa [10] it was 64 µg/mL; in the data set with Pseudomonas aeruginosa [11] it was more than 64 µg/mL; with Pseudomonas aeruginosa [12], 256 µg/mL. Moreover, the “fold change (FC)” value with Pseudomonas aeruginosa [13] is recorded as 2. Further, the values for the Drug uptake in [14] and in [15] were 3.3 nmol and 2 nmol, respectively.

As to `CC1(C)S[C@@H]2[C@H](NC(=O)[C@H](N)c3ccccc3)C(=O)N2[C@H]1C(=O)O` [AMPICILLIN], the MIC with Escherichia coli [20] came to 16 µg/mL (≈ 45.8 µM); in the data set on Pseudomonas aeruginosa [21] it was 128 µg/mL (≈ 366 µM). For the same molecule, the Drug uptake in [14] and in data set [15] was less than 0.06 nmol in each case.

With `O=C(O)c1cn(C2CC2)c2cc(N3CCNCC3)c(F)cc2c1=O` [CIPROFLOXACIN], the Drug uptake in data set [14] is 2.4 nmol; in data set [15] it was 1.8 nmol.

Regarding `CC[C@H]1OC(=O)[C@H](C)[C@@H](O[C@H]2C[C@@](C)(OC)[C@@H](O)[C@H](C)O2)[C@H](C)[C@@H](O[C@@H]2O[C@H](C)C[C@H](N(C)C)[C@H]2O)[C@](C)(O)C[C@@H](C)C(=O)[C@H](C)[C@@H](O)[C@]1(C)O` [ERYTHROMYCIN], the MIC with Escherichia coli [20] and in the data set with Pseudomonas aeruginosa [21] was 128 µg/mL (≈ 174 µM) in each case.

As for `NC[C@H]1O[C@H](O[C@H]2[C@H](O)[C@@H](O[C@H]3O[C@H](CO)[C@@H](O)[C@H](N)[C@H]3O)[C@H](N)C[C@@H]2N)[C@H](O)[C@@H](O)[C@@H]1O` [KANAMYCIN], the MIC in the data set with Escherichia coli [20] was 64 µg/mL (≈ 132 µM); in the data set on Pseudomonas aeruginosa [21], more than 64 µg/mL.

On to `CO[C@@H]1[C@@H](OC(N)=O)[C@@H](O)[C@H](Oc2ccc3c(O)c(NC(=O)c4ccc(O)c(CC=C(C)C)c4)c(=O)oc3c2C)OC1(C)C` [NOVOBIOCIN], for which the MIC in the data set with Escherichia coli [20] stood at 128 µg/mL (≈ 209 µM); in the data set with Pseudomonas aeruginosa [21], 256 µg/mL (≈ 418 µM).

In the case of `CC1(C)S[C@@H]2[C@H](NC(=O)Cc3ccccc3)C(=O)N2[C@H]1C(=O)O` [PENICILLIN G], the minimum inhibitory concentration (MIC) is 64 µg/mL (≈ 191 µM) in the data set on Escherichia coli [20] and more than 256 µg/mL in the data set with Pseudomonas aeruginosa [21].

On to `CO[C@H]1/C=C/O[C@@]2(C)Oc3c(C)c(O)c4c(O)c(c(/C=N/N5CCN(C)CC5)c(O)c4c3C2=O)NC(=O)/C(C)=C\C=C\[C@H](C)[C@H](O)[C@@H](C)[C@@H](O)[C@@H](C)[C@H](OC(C)=O)[C@@H]1C` [RIFAMPIN], for which the MIC with Escherichia coli [20] was determined as 8 µg/mL (≈ 9.72 µM); with Pseudomonas aeruginosa [21], 16 µg/mL (≈ 19.4 µM).
